Data: ChEMBL document CHEMBL3244205, “beta-D-Arabinofuran[1',2':4,5]oxazolo-1,3,5-triazine-5-N-methyl-4,6-dione and analogues, unusually specific immunosuppressive agents” (J Med Chem, 1978)
Activity calls are given as the source filed them. No cut-off for these calls is given here.

Legend:
[1] = Immunosuppressive activity in C57B1/6 mouse spleen effector T cells assessed as ratio of effector T cell to DBA/2 mouse [51Cr]-labeled P815 cell giving 50% specific lysis at 100 ug/mL after 5 days by [51Cr] release assay in presence of B6D2(F1) mouse spleen cells (reference value: 6 no unit); type: functional
How it was run: (§1)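 Normal C57B1/6 spleen cells (10 × 10^6) cocultured 5 days at 37 °C (83% N2/10% CO2/7% O2) with 0.5 × 10^6 B6D2F1 spleen cells as antigen and compound at 100 μg/mL. Medium was RPMI 1640 with 20% fetal calf serum and gentamycin, using at least 12 cultures per concentration. Pooled cells were then mixed with 51Cr-P815 targets at various ratios (≥3 replicates/ratio) for 3 h at 37 °C. Lysis was plotted against ratio; lytic unit = cells giving 50% lysis of 25 × 10^3 targets.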

Human alphaherpesvirus 1 [2] = assay: Antiviral activity against Herpes simplex virus type 1 infected in rabbit kidney monolayer cells assessed as reduction in viral titer at 25 ug/mL relative to control; type: functional
[3] = Immunosuppressive activity in H-2d alloantigen-sensitized C57B1/6 (H-2b) mouse spleen effector T cells assessed as inhibition of effector T cell-induced DBA/2 (H-2d) mouse [51Cr]-labeled P815 cell lysis by measuring lysed cells at 100 ug/mL after 4 hrs by [51Cr] release assay relative to control; type: functional
How it was run: (§2)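 C57B1/6 (H-2^b) mice sensitized ip with 30–50 × 10^6 P815 mastocytoma cells (DBA/2-passaged). Spleens pooled from 5–7 mice taken 10 days later. Effectors mixed 50:1 with 51Cr-labeled P815 targets in RPMI 1640/Hepes with 10% heat-inactivated calf serum plus compound. Incubated 4 h at 37 °C in 83% N2/10% CO2/7% O2. Supernatant 51Cr counted, run in quadruplicate. % specific lysis computed from spontaneous and water-lysis controls, then expressed as % of untreated control.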

[4] = Immunosuppressive activity in C57B1/6 mouse spleen effector T cells assessed as recovery of number of T cell required to give 50% lysis of 25 X 10^3 DBA/2 mouse [51Cr]-labeled P815 cells treated on day 4 of 5 days culture system measured after day 5 by [51Cr] release assay in presence of B6D2(F1) mouse spleen cells relative to control; type: functional
How it was run: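 Alloantigen coculture was the same: C57B1/6 spleen cells plus B6D2F1 stimulator cells, 5 days at 37 °C. Here compound was added on day 4 rather than at culture start. On day 5, cells were pooled and assayed against 51Cr-P815 targets for 3 h. Lytic units (cells giving 50% lysis of 25 × 10^3 targets) recovered per culture were expressed as percent of control.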

Human alphaherpesvirus 1 [5] = assay: Antiviral activity against Herpes simplex virus type 1 infected in mouse assessed as mean survival time at 200 mg/kg, sc tid administered for 4 days (reference value: 8.3 days); type: functional; conditions: route subcutaneous
[6] = Immunosuppressive activity in H-2d alloantigen-sensitized C57B1/6 (H-2b) mouse spleen effector T cells assessed as inhibition of effector T cell-induced DBA/2 (H-2d) mouse [51Cr]-labeled P815 cell lysis by measuring lysed cells at 10 ug/mL after 4 hrs by [51Cr] release assay relative to control; type: functional; how it was run: as §2
[7] = Immunosuppressive activity in H-2d alloantigen-sensitized C57B1/6 (H-2b) mouse spleen effector T cells assessed as inhibition of effector T cell-induced DBA/2 (H-2d) mouse [51Cr]-labeled P815 cell lysis by measuring lysed cells at 1 ug/mL after 4 hrs by [51Cr] release assay relative to control; type: functional; how it was run: as §2
Human alphaherpesvirus 1 [8] = assay: Antiviral activity against Herpes simplex virus type 1 infected in rabbit kidney monolayer cells assessed as reduction in viral titer; type: functional, organism-based
[9] = Immunosuppressive activity in C57B1/6 mouse spleen effector T cells assessed as effect on number of IgM-anti sheep erythrocyte antibody plaque forming cells per culture at 1 ug/culture after 5 days in presence of sheep erythrocytes (reference value: 6440 +/- 2255 PFC/culture); type: functional
[10] = Immunosuppressive activity in C57B1/6 mouse spleen effector T cells assessed as effect on number of IgM-anti sheep erythrocyte antibody plaque forming cells per culture at 100 ug/culture after 5 days in presence of sheep erythrocytes (reference value: 6440 +/- 2255 PFC/culture); type: functional
[11] = Immunosuppressive activity in C57B1/6 mouse spleen effector T cells assessed as effect on number of IgM-anti sheep erythrocyte antibody plaque forming cells per culture at 10 ug/culture after 5 days in presence of sheep erythrocytes (reference value: 6440 +/- 2255 PFC/culture); type: functional
[12] = Cytotoxicity against C57B1/6 (H-2b) mouse spleen effector T cells assessed as decrease in cell number at 1 to 100 ug/mL after 4 hrs relative to control; type: cell-based
[13] = Cytotoxicity against C57B1/6 mouse spleen effector T cells assessed as decrease in cell number at 100 ug/mL after 5 days relative to control; type: cell-based; conditions: 120 h
[14] = Immunosuppressive activity in C57B1/6 mouse spleen effector T cells assessed as inhibition of effector T cell-induced DBA/2 mouse [51Cr]-labeled P815 cell lysis at 100 ug/mL after 5 days by [51Cr] release assay in presence of B6D2(F1) mouse spleen cells relative to control; type: functional; conditions: C57B1/6, P815, Spleen, 120 h; how it was run: as §1
Human alphaherpesvirus 1 [15] = assay: Antiviral activity against Herpes simplex virus type 1 infected in mouse assessed as mean survival time at 150 mg/kg, sc tid administered for 4 days (reference value: 8.3 days); type: functional; conditions: route subcutaneous
How it was run: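 HSV-1-infected mice dosed subcutaneously three times daily on days 0–4. Vehicle-dosed infected mice served as controls. Read-out was mean survival time in days.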

## CN1CN([C@H]2C[C@H](O)[C@@H](CO)O2)C(=O)NC1=O
[1]
  Ratio: 7.2
Human alphaherpesvirus 1 [2]
  fold change (FC): 10
[3]
  Specific lysis, % of untreated control: 73%
[4]
  Activity: 90%
Human alphaherpesvirus 1 [5]
  MST: 18 days
[6]
  Specific lysis, % of untreated control: 88%
[7]
  Specific lysis as % of untreated control: 90%

## CC(=O)OC[C@H]1O[C@@H](n2c(=O)[nH]c(=O)n(C)c2=O)[C@@H](OC(C)=O)[C@@H]1OC(C)=O
[1]
  Ratio: 10.5
Human alphaherpesvirus 1 [8]
  Activity: inactive
[3]
  Specific lysis, % of untreated control: 88%
[4]
  Activity: 90%
[9]
  PFC: 4907
[10]
  PFC: 10040
[11]
  PFC: 4307
[6]
  Specific lysis, % of untreated control: 96%
[7]
  Specific lysis as % of untreated control: 96%

## CC(=O)OC[C@H]1O[C@@H]2[C@@H](Oc3nc(=O)n(C)c(=O)n32)[C@@H]1OC(C)=O
[1]
  Ratio: 8.5
Human alphaherpesvirus 1 [8]
  Activity: Active
[3]
  Specific lysis, % of untreated control: 93%
[4]
  Activity: 90%
[9]
  PFC: 5240
[10]
  PFC: 8720
[11]
  PFC: 5933
[6]
  Specific lysis, % of untreated control: 103%
[7]
  Specific lysis as % of untreated control: 95%

## Cn1c(=O)[nH]c(=O)n([C@@H]2O[C@H](CO)[C@@H](O)[C@@H]2O)c1=O
[12]
  Activity: Non-toxic
Human alphaherpesvirus 1 [8]
  Activity: inactive
[3]
  Specific lysis, % of untreated control: 93%
[4]
  Activity: 90%
[9]
  PFC: 6240
[13]
  Activity: Non-toxic
[10]
  PFC: 6293
[11]
  PFC: 5520
[6]
  Specific lysis, % of untreated control: 98%
[7]
  Specific lysis as % of untreated control: 94%
[14]
  inhibition at 100 µg/mL: 84%

## Cn1c(=O)nc2n(c1=O)[C@@H]1O[C@H](CO)[C@@H](O)[C@@H]1O2
[12]
  Activity: Non-toxic
Human alphaherpesvirus 1 [15]
  MST: 5.4 days
[3]
  Specific lysis, % of untreated control: 92%
[4]
  Activity: 90%
[9]
  PFC: 4227
[13]
  Activity: Non-toxic
[10]
  PFC: 7107
[11]
  PFC: 4853
[6]
  Specific lysis, % of untreated control: 88%
[7]
  Specific lysis as % of untreated control: 100%
[14]
  inhibition at 100 µg/mL: 90%
